Bioassay records: PubChem BioAssay, several laboratories
Many of the other results were omitted from the sample, so hits are more common in it than they were.
UPR XBP1 act: activators of adaptive arm of unfolded protein response (XBP1); CHO-XBP1 luciferase reporter, IRE1-XBP1 UPR activation, luminescence; percent of tunicamycin response, DMSO as zero; activation, % at 20 µM; 330,000 compounds, 0.33% hits; AID 463104;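 active = versus positive control, 20 µM dose yields 30% or more activation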;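 also: 100% = tunicamycin at 10 µg/mL and 0% = DMSO only wells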
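Signal: luciferase luminescence; Assay system: CHO-XBP1 luciferase reporter cells; Amount: one thousand reporter cells per well; Dosing: 20 µM single concentration, DMSO 1%; Benchmarks: high control tunicamycin 10 µg/mL final, low control DMSO vehicle only; Schedule: 6 h compound exposure at 37 °C, 5% CO2; Evaluation: percent activation relative to tunicamycin reference.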
NOD2 RIPK2 PPI: blocks binding of human NOD2 to RIPK2. CHO BLA complementation NOD2-RIPK2, CCF4 ratio. inhibition, % at 4.98 µM. 360,000 compounds, 0.38% hits. AID 624267; in the data active = inhibition above about 21%;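 also: 0% = vehicle only and 100% = reference blocker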
TLR4-MyD88 BLA: inhibitors of human TLR4-MyD88 binding; O00206+Q99836; HeLa CL3-4 TLR4/MyD88 BLA complementation, FRET ratio; inhibition, % at 8.4 µM; 200,000 compounds, 0.18% hits; AID 861; in the data active = inhibition above about 25%;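 also: 0% = vehicle and 100% = reference inhibitor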
CHOP inhibitor: CHOP inhibition in unfolded protein response; CHO-K1 CHOP-promoter luciferase, tunicamycin-induced, 15-18 h; inhibition, % at 10 µM; 220,000 compounds, 3.8% hits;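 active = compounds that reduced the stress-induced luciferase reporter signal by more than about 70% of percent inhibition, limit read from the data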;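 also: 0% = tunicamycin plus vehicle and 100% = wells without tunicamycin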
CHOP UPR activ: apoptotic UPR (CHOP) activation; CHO-CHOP luciferase reporter, luminescence; percent of tunicamycin response over DMSO baseline; activation, % at 10 µM; AID 449763; 330,000 compounds, 0.34% hits;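 active = at 10 µM dose, activation of 40% or more, normalized to positive control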;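 also: 100% = tunicamycin at 10 µg/mL and 0% = DMSO alone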
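measured by = luciferase luminescence | assay system = CHO-CHOP cells, stable luciferase reporter of PERK-eIF2a-CHOP signalling | amount = 500 reporter cells seeded per well | timing = 6 h compound exposure at 37 °C after overnight seeding | controls = positive tunicamycin 10 µg/mL, negative DMSO alone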
TLR9-MyD88 inh: inhibitors of human TLR9-MyD88 binding; CHO BLA complementation TLR9-MyD88, CCF4 FRET ratio; 340,000 compounds, 0.21% hits; Q9NR96+Q99836; inhibition, % at 4.98 µM; AID 504734;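 active = inhibition above the mean over all tested compounds plus 3 SD, cut at about 21% in these data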;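 also: 0% = DMSO only wells and 100% = clavulanate BLA inhibitor control wells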
TLR9-MyD88 conf: TLR9-MyD88 interaction inhibition, confirmation. AID 540250. CHO TLR9/MyD88 BLA complementation, CCF4 FRET ratio. inhibition, % at 4.98 µM. 680 compounds, 51% hits. shares compounds with TLR9-MyD88 inh;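 active = mean inhibition across three repeats above about 21% taken from the earlier screen, limit read from the data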;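 also: blue over green emission ratio reports constitutive TLR9 MyD88 association via BLA complementation; 0% = DMSO vehicle wells and 100% = clavulanate BLA inhibitor wells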
Target sequence (Q9NR96 whole entry, looked up): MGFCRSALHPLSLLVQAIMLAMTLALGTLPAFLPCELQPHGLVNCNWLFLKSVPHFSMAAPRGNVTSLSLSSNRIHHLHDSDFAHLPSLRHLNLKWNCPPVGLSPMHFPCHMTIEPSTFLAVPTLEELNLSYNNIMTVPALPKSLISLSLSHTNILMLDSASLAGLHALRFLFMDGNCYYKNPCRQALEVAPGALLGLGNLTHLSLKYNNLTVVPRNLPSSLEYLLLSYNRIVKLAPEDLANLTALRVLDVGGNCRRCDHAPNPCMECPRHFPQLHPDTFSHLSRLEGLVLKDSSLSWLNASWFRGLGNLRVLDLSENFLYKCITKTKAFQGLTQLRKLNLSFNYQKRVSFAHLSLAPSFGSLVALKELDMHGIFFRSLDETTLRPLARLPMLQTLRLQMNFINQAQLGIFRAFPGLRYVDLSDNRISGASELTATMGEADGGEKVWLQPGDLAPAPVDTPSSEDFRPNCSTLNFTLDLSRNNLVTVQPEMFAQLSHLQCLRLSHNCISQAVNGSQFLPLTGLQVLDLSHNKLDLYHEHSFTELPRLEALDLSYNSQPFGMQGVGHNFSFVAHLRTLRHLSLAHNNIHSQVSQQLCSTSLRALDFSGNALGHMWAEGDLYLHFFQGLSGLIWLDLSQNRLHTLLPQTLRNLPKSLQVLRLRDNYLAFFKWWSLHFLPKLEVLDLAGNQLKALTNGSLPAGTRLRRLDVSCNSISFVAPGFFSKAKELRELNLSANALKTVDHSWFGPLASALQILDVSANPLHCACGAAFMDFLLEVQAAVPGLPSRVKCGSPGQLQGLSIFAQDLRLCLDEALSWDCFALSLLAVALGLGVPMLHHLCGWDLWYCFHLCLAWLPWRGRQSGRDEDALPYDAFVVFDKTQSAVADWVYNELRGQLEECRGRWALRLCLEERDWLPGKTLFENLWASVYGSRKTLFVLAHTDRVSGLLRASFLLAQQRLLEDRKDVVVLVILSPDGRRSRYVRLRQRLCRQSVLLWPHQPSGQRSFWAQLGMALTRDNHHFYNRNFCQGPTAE
BLA counter-1: counter-screen for TLR9-MyD88 inhibitors: non-selective beta-lactamase inhibitors; shares compounds with TLR9-MyD88 inh; inhibition, % at 4.98 µM; AID 540251; CHO-BLA cells, CCF4 FRET ratio, BLA reporter; 680 compounds, 7% hits;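 active = mean inhibition above a 50% cutoff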;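 also: counterscreen of TLR9-MyD88 hits on CMV-driven BLA in CHO-K1 cells; 0% = DMSO alone and 100% = clavulanate blocking BLA; higher means less blue over green ratio so more BLA blockade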
TLR9 CHO cytotox: counter-screen for TLR9-MyD88 inhibitors: cytotoxicity in CHO cells; shares compounds with TLR9-MyD88 inh; luminescence; inhibition, % at 4.98 µM; 680 compounds, 39% hits; AID 588336; in the data active = inhibition above about 11%
NOD2-RIPK2 conf: confirmation of human NOD2-RIPK2 interaction inhibitors. inhibition, % at 4.98 µM. CHO cells, NOD2-RIPK2 BLA complementation, CCF4 FRET. 1,200 compounds, 70% hits. shares compounds with NOD2 RIPK2 PPI;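 active = mean inhibition across replicates above a set limit taken from the earlier primary screen, cut at about 21% in these data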;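 also: 0% = DMSO-only wells and the high end = clavulanate BLA-blocked wells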
BLA counter-2: hits BLA reporter in NOD2-RIPK2 inhibitor counterscreen | shares compounds with NOD2 RIPK2 PPI | CHO BLA reporter, CCF4 FRET ratio | inhibition, % at 4.98 µM | 1,200 compounds, 57% hits;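 active = mean inhibition above the low-control mean inhibition plus three low-control SD, cut at about 11% in these data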;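 also: 0% = DMSO only wells and 100% = clavulanate high control wells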
An asterisk follows results filed as active; x = no result given; ! = a repeat was not active.

SMILES	UPR XBP1 act	NOD2 RIPK2 PPI	TLR4-MyD88 BLA	CHOP inhibitor	CHOP UPR activ	TLR9-MyD88 inh	TLR9-MyD88 conf	BLA counter-1	TLR9 CHO cytotox	NOD2-RIPK2 conf	BLA counter-2
CCN(CC)CC(=O)Nc1sc(C)cc1C(=O)c1ccccc1	-2	-9	x	x	-1	2	x	x	x	x	x
Cc1cccc(NS(=O)(=O)c2cc([N+](=O)[O-])ccc2C)n1	-3	42*	7	13	-1	10	x	x	x	-2	-5
CCN1C(=O)c2cccc3c(N)ccc(c23)C1=O	8	27*	x	x	3	25*	13	13	2	35*	35*
O=C1C=CC(=O)N1c1ccc2c(c1)C(NC(=O)C(F)(F)F)c1ccccc1-2 (configuration not stated)	x	5	x	x	x	30*	36*	11	98*	x	x
COc1ccc(S(=O)(=O)N2CCCCC2)cc1NC(=O)c1ccc([N+](=O)[O-])o1	4	10	9	-49	16	22*	3	6	22*	x	x
COc1ccc(O)c(/C=N/NC(=S)Nc2cccc(S(=O)(=O)N(C)C)c2)c1	x	25*	2	54	x	26*	12	8	32*	17	21*
Cc1sc2nc(CSC(C)C(=O)NC3(C#N)CCCCC3)[nH]c(=O)c2c1C (configuration not stated)	1	-7	x	x	-2	-8	x	x	x	x	x
COc1cc(/C=C2\SC(=S)N(Nc3ncc(C(F)(F)F)cc3Cl)C2=O)ccc1O	5	13	11	5	3	26*	1	2	4	x	x
CC(=O)Nc1cccc(C(=O)/C=C/c2ccc(N(C)C)cc2)c1	-1	57*	4	-19	3	44*	24*	28	0	51*	58*
NC(=S)N/N=C/c1ccccc1	0	-5	-7	5	1	3	x	x	x	x	x
O=c1ccc2cc(O)c(O)cc2o1	-2	23*	12	11	-1	9	x	x	x	23*	37*
CC(C)C[C@@H]1COc2cc(N3CCC[C@H]3CO)ccc2S(=O)(=O)N1	x	-12	x	x	x	x	x	x	x	x	x
Nc1cccc2c1C(=O)N(CCOc1ccccc1F)C2=O	-4	33*	x	x	-2	27*	17	22	-4	38*	49*
O=C(NCc1ccco1)c1cccc2c1C(=O)c1ccc(N3CCC(Cc4ccccc4)CC3)cc1S2(=O)=O	-4	32*	x	x	5	27*	37*	39	6	x	x
Cc1ccsc1C(=O)OCC(=O)NC1CCCCC1	x	-9	x	x	x	21*	-5	-5	0	x	x
O=C(NCCN1C(=O)S/C(=C\c2ccc(Cl)c([N+](=O)[O-])c2)C1=O)C1=COCCO1	-5	39*	x	x	10	24*	11	2	5	63*	-2
c1cnc(NCCSSCCNc2ncccn2)nc1	x	2	x	x	x	2	x	x	x	x	x
C[C@@H](NC(=O)c1ncn2c1C(=O)NC[C@@H]2C)c1ccccc1	x	6	x	x	x	-2	x	x	x	x	x
O=[N+]([O-])c1cccc(Cl)c1NCCNS(=O)(=O)c1ccccc1	1	-16	-3	8	2	2	x	x	x	x	x
CCOc1cc2[nH]c(=O)n(CCC(=O)N3CCN(c4ccccc4OC)CC3)c(=O)c2cc1OCC	1	-5	7	30	1	-2	x	x	x	x	x
COc1cccc(N(C(=O)Cn2nnc(-c3ccc(F)cc3)n2)C(C(=O)NCC2CCCO2)c2ccc(Cl)cc2)c1 (configuration not stated)	4	-3	11	46	-1	8	x	x	x	x	x
O=S(=O)(c1ccccc1)N1CCCc2ccccc21	-2	x	x	x	2	x	x	x	x	x	x
Cc1ccc(C2=CC(c3ccc(C)cc3)n3ncnc3N2)cc1 (configuration not stated)	-2	46*	x	x	0	26*	15	18	-5	33*	35*
N#C/C(=C\N1CCCCC1)S(=O)(=O)c1ccc(Cl)cc1	-2	4	x	-3	2	x	x	x	x	x	x
O=C(Nc1ccc(Cl)cc1)C1Cc2c(-c3ccccc3Oc3ccccc3)ccnc2O1 (configuration not stated)	x	-1	x	x	x	x	x	x	x	x	x
SMILES	UPR XBP1 act	NOD2 RIPK2 PPI	TLR4-MyD88 BLA	CHOP inhibitor	CHOP UPR activ	TLR9-MyD88 inh	TLR9-MyD88 conf	BLA counter-1	TLR9 CHO cytotox	NOD2-RIPK2 conf	BLA counter-2
N#C/C(C(=O)N1CCOCC1)=c1/s/c(=C\c2ccccn2)c(=O)n1-c1ccccc1	-1	-10	0	-10	2	1	x	x	x	x	x
CCn1nc(C)cc1-c1nnc(Sc2ncc([N+](=O)[O-])s2)n1C	-10	78*	x	x	-11	29*	42*	-1	101*	85*	19*
O=C(Nc1ccc(Cl)cc1Cl)c1cc2ccccc2o1	-1	5	x	x	5	8	x	x	x	x	x
Cn1cnnc1SCC(=O)NNC(=O)COc1ccc(Cl)cc1	-3	-4	-19	34	1	6	x	x	x	x	x
CCOC(=O)C1(C)CCCN(C(=O)c2ccc(F)cc2Cl)C1 (configuration not stated)	x	-14	x	x	x	x	x	x	x	x	x
Cc1cc(C(=O)COC(=O)c2ccccc2O)c(C)n1CC1CCCO1 (configuration not stated)	-9	-11	x	x	-9	4	x	x	x	x	x
